ChEMBL document CHEMBL5252639, “Exploration of cytotoxic potential and tubulin polymerization inhibition activity of cis-stilbene-1,2,3-triazole congeners” (RSC Med Chem, 2023)
pIC50: −log10 of the molar value. The source made the active and inactive calls. No cut-off for these calls is given here.

Tests used:
[1] = system: HCT-116; assay: Induction of morphological change in human HCT-116 cells assessed as cell detachment incubated for 24 hrs by phase contrast microscopic analysis; type: functional, cell-based
In short: (§1)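 HCT-116 plated at 1 × 10^6 cells/mL in RPMI + 10% FBS and allowed to adhere 24 h at 37 °C, 5% CO2. […] After 24 h, morphology imaged by phase-contrast microscopy at 20X.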

[2] = system: HCT-116; assay: Induction of apoptosis in human HCT-116 cells assessed as viable cells at 6.50 uM measured after 24 hrs by Annexin V-FITC/propidium iodide staining based flow cytometry (reference value: 99.71%); type: functional; details: read-out: Activity
[3] = system: HCT-116; assay: Induction of apoptosis in human HCT-116 cells assessed as early apoptotic cells at 6.50 uM measured after 24 hrs by Annexin V-FITC/propidium iodide staining based flow cytometry (reference value: 0.28%); type: functional; details: dose 6.5 µM
[4] = molecular target: Tubulin; assay: Inhibition of tubulin polymerization in human HCT-116 cells; type: cell-based
[5] = molecular target: T1, Tubulin (Homo sapiens) (UniProt P68371+Q9H4B7+P0DPH7+P68366+Q13509+Q71U36+P04350+Q3ZCM7+P07437+P68363+Q9BQE3+Q6PEY2+Q13885+Q9BVA1+Q9BUF5); assay: Inhibition of tubulin polymerization in human HCT-116 cells at 6.50 uM measured after 1 hr relative to control; type: cell-based; details: dose 6.5 µM
[6] = system: B16-F10; assay: Cytotoxicity against mouse B16-F10 cells assessed as inhibition of cell growth measured for 24 hrs by MTT assay; type: functional, cell-based; details: B16-F10, 24 h
In short: (§2)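 Cells were kept at 37 °C with 5% CO2 in suitable medium with 10% FBS and 1% antibiotic-antimycotic, and passaged at 80-90% confluency using 0.25% trypsin/1 mM EDTA. They were seeded at 1×10^3–4×10^3 cells/well and attached overnight. Compounds came from 10 mM DMSO stocks diluted in medium and were applied for 24 h. MTT (0.5 mg/mL) was added for 4 h at 37 °C, formazan was dissolved in DMSO, and absorbance was read at 570 nm.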

[7] = system: HCT-116; assay: Induction of apoptosis in human HCT-116 cells assessed as late apoptotic cells at 3.25 uM measured after 24 hrs by Annexin V-FITC/propidium iodide staining based flow cytometry (reference value: 0.00%); type: functional
[8] = system: HCT-116; assay: Induction of cell cycle arrest in human HCT-116 cells assessed as accumulation of cells at G0/G1 phase at 6.50 uM measured after 48 hrs by PI staining based flow cytometry analysis relative to control (reference value: 70.34%); type: functional; details: dose 6.5 µM
[9] = system: HCT-116; assay: Induction of apoptosis in human HCT-116 cells assessed as cell fragmentation measured for 24 hrs by DAPI staining based microscopic analysis; type: functional; details: dose 1.62-6.5 µM
In short: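 Cells were seeded at 1×10^6 cells/well in 24-well plates and cultured 24 h. […] After PBS washing they were fixed in 4% paraformaldehyde for 30 min, permeabilized with 0.1% Triton X for 15 min, and stained with 1 µM DAPI for 15 min. Imaging used fluorescence microscopy (ex 350/em 460 nm) at 20X.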

[10] = system: HCT-116; assay: Induction of apoptosis in human HCT-116 cells assessed as necrotic cells at 1.62 uM measured after 24 hrs by Annexin V-FITC/propidium iodide staining based flow cytometry (reference value: 0.00%); type: functional
[11] = system: HCT-116; assay: Induction of apoptosis in human HCT-116 cells assessed as micronuclei formation at 3.25 to 6.50 uM measured for 24 hrs by AO/EB staining based microscopic analysis; type: functional, cell-based; details: dose 3.25-6.5 µM
In short: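 Media removed; acridine orange and ethidium bromide (10 µg/ml, equal volumes) added in 1 mL PBS. Imaged immediately by fluorescence microscopy (excitation 488 nm, emission 550 nm) at 20X.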

[12] = system: HCT-116; assay: Induction of cell cycle arrest in human HCT-116 cells assessed as accumulation of cells at G2/M phase at 6.50 uM measured after 48 hrs by PI staining based flow cytometry analysis relative to control (reference value: 15.61%); type: functional; details: dose 6.5 µM
[13] = molecular target: T1, Tubulin (Homo sapiens); assay: Inhibition of tubulin polymerization in human HCT-116 cells at 1.62 uM measured after 1 hr relative to control; type: cell-based
[14] = system: HCT-116; assay: Induction of apoptosis in human HCT-116 cells assessed as early apoptotic cells at 3.25 uM measured after 24 hrs by Annexin V-FITC/propidium iodide staining based flow cytometry (reference value: 0.28%); type: functional
[15] = system: HCT-116; assay: Induction of apoptosis in human HCT-116 cells assessed as horseshoe shaped nuclei measured for 24 hrs by DAPI staining based microscopic analysis; type: functional, cell-based; details: dose 1.62-6.5 µM
In short: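 Then PBS wash, 4% paraformaldehyde fixation 30 min, 0.1% Triton X permeabilisation 15 min, 1 µM DAPI 15 min, PBS wash. Imaged by fluorescence microscopy (ex 350/em 460 nm), 20X.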

[16] = system: HCT-116; assay: Induction of apoptosis in human HCT-116 cells assessed as early apoptotic cells at 1.62 uM measured after 24 hrs by Annexin V-FITC/propidium iodide staining based flow cytometry (reference value: 0.28%); type: functional
[17] = system: HCT-116; assay: Induction of cell cycle arrest in human HCT-116 cells assessed as accumulation of cells at G0/G1 phase at 3.25 uM measured after 24 hrs by PI staining based flow cytometry analysis relative to control (reference value: 70.34%)
[18] = system: HCT-116; assay: Induction of apoptosis in human HCT-116 cells assessed as late apoptotic cells at 1.62 uM measured after 24 hrs by Annexin V-FITC/propidium iodide staining based flow cytometry (reference value: 0.00%); type: functional
[19] = molecular target: T1, Tubulin (Homo sapiens); assay: Inhibition of tubulin polymerization in human HCT-116 cells at 3.25 uM measured after 1 hr relative to control; type: cell-based
[20] = system: HCT-116; assay: Induction of cell cycle arrest in human HCT-116 cells assessed as accumulation of cells at S phase at 3.25 uM measured after 24 hrs by PI staining based flow cytometry analysis relative to control (reference value: 5.55%)
[21] = system: HCT-116; assay: Induction of cell cycle arrest in human HCT-116 cells assessed as accumulation of cells at G2/M phase at 3.25 uM measured after […] by PI staining based flow cytometry analysis relative to control (reference value: 15.61%); type: functional
[22] = Cytotoxicity against human HaCaT cells assessed as inhibition of cell growth measured for 24 hrs by MTT assay; type: toxicity, cell-based; in short: as §2
[23] = system: HCT-116; assay: Cytotoxicity against human HCT-116 cells assessed as inhibition of cell growth measured for 24 hrs by MTT assay; type: functional, cell-based; details: HCT-116, 24 h; in short: as §2
[24] = system: HCT-116; assay: Induction of apoptosis in human HCT-116 cells assessed as viable cells at 3.25 uM measured after 24 hrs by Annexin V-FITC/propidium iodide staining based flow cytometry (reference value: 99.71%); type: functional; details: read-out: Activity
[25] = system: HCT-116; assay: Induction of cell cycle arrest in human HCT-116 cells assessed as accumulation of cells at G0/G1 phase at 1.62 uM measured after 24 hrs by PI staining based flow cytometry analysis relative to control (reference value: 70.34%)
[26] = system: HCT-116; assay: Induction of morphological change in human HCT-116 cells assessed as change in cell shape incubated for 24 hrs by phase contrast microscopic analysis; type: functional, cell-based; details: dose 1.62-6.5 µM; in short: as §1

For `COc1ccc(/C=C(/C(=O)OCc2cn(Cc3cc(F)ccc3F)nn2)c2ccc(OC)c(OC)c2)cc1OC`, the Activity [1] was “Dose-Dependent Effect”, the viability at 6.5 µM [2] was 27.5% and the Activity [3] was 10.71%. For the same molecule, the pIC50 [4] was 5.35, the inhibition [5] was 65.2% and the pIC50 [6] was 4.82. For the same molecule, the Activity [7] was 25.22%, the Activity [8] was 38.48% and the Activity [9] was “Dose-Dependent Effect”. The Activity [10] was 0.52%, the Activity [11] was “Active” and the Activity [12] was 46.89%. The inhibition [13] was 33.4%, the Activity [14] was 13.51% and the Activity [15] was “Dose-Dependent Effect”. The Activity [16] was 18.1%, the Activity [17] was 50.62% and the Activity [18] was 0.16%. For the same molecule, the inhibition [19] was 36.5%, the Activity [20] was 9.51% and the Activity [21] was 38.72%. For the same molecule, the IC50 at 24 h [22] was 72.2 µM, the pIC50 [23] was 5.49 and the viability at 3.25 µM [24] was 44.6%. For the same molecule, the Activity [25] was 70.12% and the Activity [26] was “Dose-Dependent Effect”.
